Screening results: PubChem, Sanford-Burnham Center for Chemical Genomics
Shown are actives, neighbours in structure and some others; about 3% of the full set was active somewhere.
SENP8 block-1 = human SENP8 protease inhibitors, primary screen, biochemical, fluorescence, Nedd8 protein substrate, uHTS. Sentrin-specific protease 8 (Homo sapiens), Q96LD8. recombinant SENP8. inhibition, % at 20 µM. actives 0.64% (n = 360,000). AID 602440, 2012; in the data active means inhibition mostly above about 40%, no sharp cut-off; inactive means mostly below about 27%
SENP6 inh = SENP6 protease inhibitors, primary screen, biochemical, luminescence, uHTS | Sentrin-specific protease 6 (Homo sapiens), Q9GZR1 | Recombinant SENP6 catalytic domain, aminoluciferin luminescence | inhibition, % at 10 µM | actives 1.8% (n = 330,000) | AID 2599, 2010;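 active means inhibition above about 50% at the single tested dose, limit read from the data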;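 further: plate controls were DMSO wells with enzyme for no effect and DMSO wells lacking enzyme for full effect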
Apaf-1 inh = inhibitors of human Apaf-1 apoptosome, primary screen, biochemical, DEVD-Rh110 fluorescence, uHTS | Apoptotic protease-activating factor 1 (Homo sapiens), O14727 | reconstituted apoptosome caspase-3 activity | inhibition, % at 20 µM | actives 0.71% (n = 330,000); active means inhibition of at least 40% at 20 µM;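 further: plate controls were DMSO wells for no effect and DEVD-CHO caspase inhibitor wells for full effect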
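Medium: Hepes buffer, pH 7.5 / System: biochemical Apaf-1 apoptosome reconstitution / Measured by: Rh110 fluorescence, excitation 480 nm, emission 540 nm / Times: compound with Apaf-1, dATP, procaspase-3 30 min, then 50 min reaction, room temperature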
SENP8 block-2 = SENP8 protease inhibitors, primary screen, biochemical, luminescence | actives 1.2% (n = 330,000) | inhibition, % at 10 µM | Sentrin-specific protease 8 (Homo sapiens), Q96LD8 | purified SENP8, Z-RLRGG-aminoluciferin cleavage; in the data active means inhibition above about 50%
UBC13 polyUb = UBC13 polyubiquitin chain formation inhibitors, primary screen, biochemical, TR-FRET, uHTS; inhibition, % at 20 µM; actives 0.47% (n = 330,000); AID 485273, 2010; in the data active means inhibition above about 45%, passing the limit was not always enough
SENP7 block = SENP7 protease inhibitors, primary screen, biochemical, luminescence, uHTS; inhibition, % at 5 µM; recombinant SENP7, Z-RLRGG-aminoluciferin luminescence, 40 min; AID 434973, 2010; actives 1.5% (n = 330,000);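 active means inhibition above about 50% at the single test dose, limit read from the data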;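 further: plate controls were DMSO with enzyme for no effect and no enzyme buffer wells for full effect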
Target sequence (Q9BQF6 706-1050 limits assumed): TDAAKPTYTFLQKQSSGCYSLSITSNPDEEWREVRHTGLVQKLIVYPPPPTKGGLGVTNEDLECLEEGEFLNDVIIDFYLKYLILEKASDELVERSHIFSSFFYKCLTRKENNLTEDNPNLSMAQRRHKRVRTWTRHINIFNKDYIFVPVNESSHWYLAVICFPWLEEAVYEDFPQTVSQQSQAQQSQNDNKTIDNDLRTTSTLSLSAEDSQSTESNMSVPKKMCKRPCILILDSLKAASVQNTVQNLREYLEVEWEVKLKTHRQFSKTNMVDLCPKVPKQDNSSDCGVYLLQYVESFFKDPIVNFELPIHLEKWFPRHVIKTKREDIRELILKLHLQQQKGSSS
SENP8 conf = SENP8 protease inhibitors, retest, confirmation, biochemical, luminescence, single concentration; shares compounds with SENP7 block; actives 40% (n = 6,200); Recombinant SENP8, Z-RLRGG-aminoluciferin luminescence, 60 min; inhibition, % at 12.5 µM; AID 488912, 2010;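 active means mean inhibition across replicates above about 50%, limit read from the data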
SENP6 confirm = SENP6 protease inhibitors, confirmation, biochemical, luminescence, single concentration; shares compounds with SENP7 block; recombinant SENP6, Z-RLRGG-aminoluciferin luminescence; inhibition, % at 12.5 µM; actives 58% (n = 6,200)
SENP7 confirm = SENP7 protease inhibitors, retest, confirmation, biochemical, luminescence, single concentration; shares compounds with SENP7 block; recombinant SENP7, Z-RLRGG-aminoluciferin luminescence, 40 min; inhibition, % at 12.5 µM; actives 69% (n = 6,200)
Casp3 SENP sel = caspase-3 protease inhibitors, confirmation, selectivity assay for SENP inhibitor project, biochemical, single concentration. AID 488918, 2010. inhibition, % at 12.5 µM. purified caspase-3, Z-DEVD-aminoluciferin luminescence, 60 min. shares compounds with SENP7 block. actives 60% (n = 6,200);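 active means mean inhibition above about 50%, limit read from the data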;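 further: plate controls were enzyme with DMSO for no effect and wells without caspase-3 for full effect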
Target sequence (P42574 28-227 limits assumed): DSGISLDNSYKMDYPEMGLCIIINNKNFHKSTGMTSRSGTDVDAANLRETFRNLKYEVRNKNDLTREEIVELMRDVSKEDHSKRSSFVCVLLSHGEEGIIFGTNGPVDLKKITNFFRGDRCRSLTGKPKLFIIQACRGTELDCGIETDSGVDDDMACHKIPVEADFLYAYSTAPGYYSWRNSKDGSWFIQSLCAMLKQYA
Luc interf = counter-screen for SENP inhibitors: luminescence interference. shares compounds with SENP7 block. Pre-incubated SENP8/Z-RLRGG-aminoluciferin, luciferase luminescence interference. inhibition, % at 12.5 µM. actives 39% (n = 6,200). AID 488919;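 active means mean inhibition above about 50% when retested at one dose, limit read from the data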;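 further: plate controls were DMSO wells with completed reaction for no effect and substrate without enzyme for full effect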
* hit, by the source's call; i = inactive; / = no result shown.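 How the source made its calls, unless noted: active means mean inhibition above about 50% in the one-dose retest (limit read from the data); inactive means the rest.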

SMILES	SENP8 block-1	SENP6 inh	Apaf-1 inh	SENP8 block-2	UBC13 polyUb	SENP7 block	SENP8 conf	SENP6 confirm	SENP7 confirm	Casp3 SENP sel	Luc interf
COc1cc(OC)cc(C(=O)N=c2sc3ccccc3n2C)c1	-419	0	2	-7	7	51*	-2	3	2	12	10
Cc1ccccc1C(=O)NC(CC(C)C)C(=O)OCC(=O)c1c(N)n(C)c(=O)n(C)c1=O (centres undefined)	6	5	-3	1	-3	4	/	/	/	/	/
CCN1C(=O)[C@H]2[C@@H](c3ccc(C)cc3)N3C(=O)N(c4cccc(F)c4)C(=O)[C@@]3(C)[C@H]2C1=O	19	-16	6	-13	-18	8	/	/	/	/	/
C=C(C)CN(CC)c1nc(N)c2c(N)nc3c(c2c1C#N)CC(=O)N3C12CC3CC(CC(C3)C1)C2	-210	85*	16	86*	-42	27	-10	-5	-10	-11	-7
CC(=O)c1sc(NC(=O)c2ccco2)nc1-c1ccccc1	3	5	13	-15	-10	-11	/	/	/	/	/
CCCC(C)C(=O)OCC(=O)Nc1ccc(Br)cc1 (centres undefined)	/	-11	19	-5	-17	-4	/	/	/	/	/
Cn1c(=O)c2c(nc(NCC3CCCO3)n2C)n(C)c1=O (centres undefined)	3	7	-17	-2	-4	51*	4	6	12	8	3
COc1ccc(C(=O)CC(=O)c2ccccc2)cc1	-12	77*	-9	67*	5	74*	70*	70*	92*	55*	59*
NC(=O)c1ccccc1N/C=C/C(=O)c1cccs1	i	92*	8	81*	-7	76*	4	90*	98*	94*	88*
O=C(Nc1ccc(OC(F)F)c(Cl)c1)c1cccc(OC(F)F)c1	18	62*	11	15	2	27	52*	48	76*	12	65*
COc1ccccc1NS(=O)(=O)c1ccc(N/N=C/c2ccccc2OCC(=O)O)c([N+](=O)[O-])c1	30	8	5	14	-53	5	/	/	/	/	/
CCN1C(=O)[C@H]2[C@@H](c3ccc(Cl)cc3)N3C(=O)CN(CCOC)C(=O)[C@@]3(Cc3ccccc3)[C@H]2C1=O	14	-10	-8	2	-2	-3	/	/	/	/	/
O=C(CCNS(=O)(=O)c1ccccc1)OCc1nc2ccsc2c(=O)[nH]1	6	-8	-7	-2	4	-9	/	/	/	/	/
Clc1ccccc1/C=C/C=N/Nc1nc(N2CCOCC2)nc(N2CCOCC2)n1	11	5	10	-9	-9	1	/	/	/	/	/
COc1ccc(/C=C/C(=O)NCC(=O)N/N=C/c2cc(Br)ccc2OC)cc1	4	-6	7	-3	-10	84*	3	0	-1	-2	-2
O=C(c1cc(-c2ccc(Cl)cc2Cl)on1)N1CCCCCC1	6	73*	23	55*	-1	54*	62*	60*	82*	46	45
Cc1cc(C)n(C(=O)/C=C/c2cccs2)n1	11	-11	-4	-27	-4	56*	1	-10	5	-6	8
COc1cccc(NC(=O)c2ccccc2)c1	13	47	-1	36	2	51*	48	44	77*	73*	51*
COc1cccc(NC(=O)c2ccc(OC(F)(F)F)cc2)c1	7	88*	2	85*	0	94*	66*	79*	98*	87*	38
COc1ccc(CNC(=O)c2ccc3c(=O)n(CCCN4CCCC4=O)c(=S)[nH]c3c2)cc1	7	3	-13	0	23	-3	/	/	/	/	/
OCc1ncccc1O	11	-45	0	-9	1	-8	/	/	/	/	/
Cc1cc(C(=O)N2CCCC(N3CCN(c4cccc(Cl)c4)CC3)C2)nc(C)n1 (centres undefined)	-2	1	1	7	-9	-1	/	/	/	/	/
O=C(Nc1ccc2nsnc2c1)N1CCCCCC1	i	-15	13	4	-4	13	/	/	/	/	/
Cn1c(=O)cc(SCC(=O)N2CCN(Cc3ccc4c(c3)OCO4)CC2)c2ccccc21	-28	-10	18	-7	38	-6	/	/	/	/	/
COc1ccccc1-c1sc2cc3c(cc2c1-c1ccc(OCCN2CCOCC2)cc1)OCO3	-381	/	23	/	/	4	/	/	/	/	/
SMILES	SENP8 block-1	SENP6 inh	Apaf-1 inh	SENP8 block-2	UBC13 polyUb	SENP7 block	SENP8 conf	SENP6 confirm	SENP7 confirm	Casp3 SENP sel	Luc interf
NC1=CC(=O)c2cccc3cccc1c23	/	-3	8	5	-29	12	/	/	/	/	/
Cc1cc(NC(=O)c2ccccc2)sc1C	0	94*	7	90*	-10	94*	1	96*	103*	96*	95*
O=C(NCc1cccc(C(F)(F)F)c1)c1[nH]c(C(F)(F)F)nc1-c1ccccc1	22	/	/	/	/	/	/	/	/	/	/
O=C(/C=C/Nc1ccc(F)cc1)c1cccs1	-221	93*	1	89*	-2	92*	89*	98*	102*	96*	67*
O=C1/C(=C/c2ccco2)CCC1C1CCCC1 (centres undefined)	31	92*	-18	77*	22	73*	-2	77*	95*	57*	16
COc1ccc2c(-c3cc4ccc(OCc5ccc(F)cc5)cc4oc3=O)cc(=O)oc2c1	-424	/	/	/	/	/	/	/	/	/	/
O=C(CNC(=O)c1ccccc1F)c1ccccc1	11	54*	-1	27	5	51*	44	43	81*	79*	53*
N=c1oc2cc(O)ccc2cc1C(=O)Nc1ccc(Cl)cc1	-322	55*	11	54*	14	7	-3	11	22	19	19
